What is called IC50 is the concentration that inhibits the measured activity by half. Low readings indicate inhibition by little substance, high ones a need for much substance.

For 10 compounds, IC50 results are on record in ChEMBL document CHEMBL1140809, “Design, synthesis, and biological evaluation of human sialidase inhibitors. Part 1: selective inhibitors of lysosomal sialidase (NEU1)” (Bioorg Med Chem Lett, 2008).

Molecules are shown by their SMILES.

Common to all, as to type: cell-based
One assay has as its target T1, Sialidase-3 (Homo sapiens, UniProt Q9UQ49).
T1 sequence (Q9UQ49 whole entry): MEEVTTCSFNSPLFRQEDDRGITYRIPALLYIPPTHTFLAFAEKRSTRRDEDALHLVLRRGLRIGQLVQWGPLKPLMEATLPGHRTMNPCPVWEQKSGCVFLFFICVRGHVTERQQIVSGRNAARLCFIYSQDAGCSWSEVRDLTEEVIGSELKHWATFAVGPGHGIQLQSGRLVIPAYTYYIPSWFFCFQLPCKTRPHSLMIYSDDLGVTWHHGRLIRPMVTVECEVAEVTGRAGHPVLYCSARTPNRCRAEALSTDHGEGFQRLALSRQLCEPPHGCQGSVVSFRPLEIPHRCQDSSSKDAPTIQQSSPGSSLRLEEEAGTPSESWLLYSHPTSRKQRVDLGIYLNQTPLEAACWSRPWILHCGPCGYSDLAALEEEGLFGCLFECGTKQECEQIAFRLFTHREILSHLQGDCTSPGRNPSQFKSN
Nature of the assay: Inhibition of human NEU3 expressed in HEK293 cells. A digest of the protocol: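 Enzyme source: homogenates of HEK-293 cells transiently transfected with full-length human NEU3 cDNA. Substrate: mixed gangliosides. One unit (nmol/h) of enzyme incubated 30–60 min. Four test concentrations (0.05, 0.1, 0.5, 1). IC50 derived by non-linear regression of concentration–inhibition curves.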

A further assay deals with Sialidase-1 (Homo sapiens, UniProt Q99519). Nature of the assay: Inhibition of human NEU1 expressed in HEK293 cells. The essentials:
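Homogenates of HEK-293 cells transiently co-transfected with full-length human NEU1 cDNA plus protective protein cDNA. Substrate: 4MU-NeuAc. One unit (nmol/h) of enzyme incubated 30–60 min. Each compound tested at four concentrations (0.05, 0.1, 0.5, 1). IC50 derived by non-linear regression of concentration–inhibition curves.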

In another assay the target is T2, Sialidase-4 (Homo sapiens, UniProt Q8WWR8).
T2 sequence (Q8WWR8 whole entry): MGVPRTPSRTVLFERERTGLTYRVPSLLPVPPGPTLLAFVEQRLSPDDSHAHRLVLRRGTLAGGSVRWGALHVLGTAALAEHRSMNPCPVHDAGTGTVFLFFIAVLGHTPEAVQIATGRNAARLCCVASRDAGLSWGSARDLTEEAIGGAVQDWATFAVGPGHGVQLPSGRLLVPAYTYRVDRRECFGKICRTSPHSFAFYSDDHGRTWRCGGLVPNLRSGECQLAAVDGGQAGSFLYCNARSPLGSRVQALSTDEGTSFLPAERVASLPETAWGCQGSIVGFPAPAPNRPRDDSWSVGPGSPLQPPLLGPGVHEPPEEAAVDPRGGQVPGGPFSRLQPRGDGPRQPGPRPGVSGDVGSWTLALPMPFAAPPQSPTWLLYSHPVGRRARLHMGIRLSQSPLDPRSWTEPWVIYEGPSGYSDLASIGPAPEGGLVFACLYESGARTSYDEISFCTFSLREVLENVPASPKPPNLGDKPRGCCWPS
Nature of the assay: Inhibition of human NEU4 expressed in HEK293 cells. A digest of the protocol: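 Human NEU4 (full-length cDNA) transiently expressed in HEK-293 cells, with cell homogenates as the enzyme source. Substrate: 4MU-NeuAc. One unit (nmol/h) of enzyme incubated 30–60 min. Four concentrations tested (0.05, 0.1, 0.5, 1). IC50 derived by non-linear regression of concentration–inhibition curves.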

Consider `CCCC(=O)NC[C@H](O)[C@H](O)[C@@H]1OC(C(=O)O)=C[C@H](O)[C@H]1NC(C)=O`, for which the IC50 is > 1000 µM at Sialidase-3 and 32 µM against Sialidase-1.

On to `CC(=O)N[C@H]1[C@H]([C@@H](O)[C@@H](O)CNC(=O)CC(C)C)OC(C(=O)O)=C[C@@H]1O`, for which the IC50 against Sialidase-3 was > 1000 µM; on Sialidase-4, > 1000 µM; against Sialidase-1, 565 µM.

On to `CC(=O)N[C@H]1[C@H]([C@@H](O)[C@@H](O)CNC(=O)C(C)C)OC(C(=O)O)=C[C@@H]1O`, for which the IC50 at Sialidase-3 and on Sialidase-4 was > 1000 µM throughout.

`CCCCC(=O)NC[C@H](O)[C@H](O)[C@@H]1OC(C(=O)O)=C[C@H](O)[C@H]1NC(C)=O`: on Sialidase-4, the 50% inhibitory concentration (IC50) was > 1000 µM.

For `CC(=O)N[C@H]1[C@H]([C@@H](O)[C@@H](O)CNC(=O)C(C)(C)C)OC(C(=O)O)=C[C@@H]1O`, the IC50 on Sialidase-3, against Sialidase-4 and against Sialidase-1 was > 1000 µM in each case.

As to `CC(=O)N[C@H]1[C@H]([C@@H](O)[C@@H](O)CNC(=O)c2ccccc2)OC(C(=O)O)=C[C@@H]1O`, the IC50 on Sialidase-3 stood at 320 µM; against Sialidase-4 it was 810 µM; against Sialidase-1 it was 13 µM.

On to `CC(=O)N[C@H]1[C@H]([C@@H](O)[C@@H](O)CNC(=O)C2CCCC2)OC(C(=O)O)=C[C@@H]1O`, for which the IC50 was > 1000 µM against Sialidase-3, > 1000 µM on Sialidase-4 and 135 µM against Sialidase-1.

Turning to `CC(=O)N[C@H]1[C@H]([C@@H](O)[C@@H](O)CNC(=O)C2CC2)OC(C(=O)O)=C[C@@H]1O`, the IC50 against Sialidase-3 is > 1000 µM; at Sialidase-4 it was 825 µM; on Sialidase-1, 680 µM.

Turning to `CC(=O)NC[C@H](O)[C@H](O)[C@@H]1OC(C(=O)O)=C[C@H](O)[C@H]1NC(C)=O`, the concentration for half-maximal inhibition (IC50) was > 1000 µM at Sialidase-3, 580 µM on Sialidase-4 and 58 µM on Sialidase-1.

In the case of `CCC(C)CC(=O)NC[C@H](O)[C@H](O)[C@@H]1OC(C(=O)O)=C[C@H](O)[C@H]1NC(C)=O` (stereo partly specified), the half-inhibitory concentration (IC50) against Sialidase-3, on Sialidase-4 and against Sialidase-1 was > 1000 µM each time.
